Most compounds without a hit are left out; they make up all but 2.4% or so of the library.
Ecoli rRNA inh = reduced GFP signal of wild-type E. coli, primary screen, bacterial rRNA inhibitor project, GFP/RFP fluorescence, OD600, single point; GFP signal change (wild-type ribosome), % (no concentration beside the values); AID 720706, 2013; E. coli WT GFP vs humanized-ribosome RFP mutants, 24 h; stronger effect = lower value; DMSO median 0, no signal -100; hit rate 1.6% among 350,000;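 active = significant combined selectivity score with lowered wild-type GFP, culture density cut under 30%, mutant RFP and density less affected; inactive = any of these conditions unmet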
PGC1a acetyl inh = inhibitors of PGC1a acetylation signal, primary screen, cell-based, U2OS, AlphaScreen, inhibitor mode | AID 651687, 2012 | hit rate 0.17% among 350,000 | AlphaScreen anti-acetyl-lysine; with virally co-expressed GCN5 acetyltransferase | inhibition, % at 15.6 µM;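 active = every replicate shows inhibition of at least 40%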;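 also: 0% = neutral control wells and 100% = positive control wells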
ARNT-TACC3 inh = disruptors of ARNT/TACC3 protein interaction, primary screen, biochemical, AlphaScreen, single concentration; Transforming acidic coiled-coil-containing protein 3 (Homo sapiens), Q9Y6A5; AlphaScreen His-ARNT PAS-B/GST-TACC3 binding, luminescence; TACC3 fragment carries E629A point mutation; inhibition, % at 9.99 µM; hit rate 0.66% among 390,000;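 active = mean inhibition of replicates at least 50% and at least half of replicates each reaching 50%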;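 also: 0% = complete ARNT plus TACC3 wells and 100% = ARNT alone without TACC3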
Casp6 inh = human caspase-6 inhibitors, primary screen, biochemical, VEID-R110 fluorescence, single point, set 2; P55212; purified caspase-6, Z-VEID-R110 cleavage fluorescence; inhibition, % at 12.5 µM; hit rate 0.53% among 350,000;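 active = mean inhibition across replicates at least about 35%, with every replicate also reaching that limit, limit read from the data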;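 also: 0% = median of neutral control wells and 100% = no fluorescence left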
ERAP1 HTS inh = human ERAP1 aminopeptidase inhibitors, primary screen, biochemical, single point, plate reader. Endoplasmic reticulum aminopeptidase 1 (Homo sapiens), Q9NZ08. recombinant ERAP1, Leu-AMC fluorescence, 60 min. inhibition, % at 10.7 µM. hit rate 0.15% among 340,000. AID 652197, 2013;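 active = mean replicate inhibition of at least 30%, or all replicates individually reaching that 30% level; inactive = mean below 30% and not every replicate reaching it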;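 also: 0% = neutral control wells and 100% = L-leucinethiol positive control wells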
S100A4 MyoIIA = inhibitors of S100A4-myosin IIA peptide binding, primary screen, biochemical, fluorescence polarization, TAMRA-MyoIIA peptide | Protein S100-A4 (Homo sapiens), P26447 | inhibition, % at 10.7 µM | hit rate 0.14% among 360,000 | AID 652163, 2013;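 active = mean inhibition of at least 70% across replicates, with every replicate also reaching that level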
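Material: S100A4 monomer protein | Medium: HEPES pH 7.2 with CaCl2, KCl, NaCl, DTT, Triton | Reagent: Labelled myosin peptide probe, 5 nM | Doses: One dose per compound | Times: 5 min incubation before reading | Benchmarks: Neutral control DMSO, positive control TFP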
ARNT Alpha ctr-1 = AlphaScreen signal interference compounds, dose response, artefact control for ARNT-TACC3 interaction inhibitor project, biochemical, luminescence, cherry-pick | hit rate 50% among 1,200 | AC50, µM (top dose mostly 68 µM), without a hit: top-dose activity change, negative = signal decrease | shares compounds with ARNT-TACC3 inh | His-ARNT PASB-GST AlphaScreen artifact counter-screen;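 active = every separate test run was called active for a drop in luminescence, with AC50 within twice the top valid dose, actives reach about 71 µM in these data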
ARNT Alpha ctr-2 = AlphaScreen signal interference by compounds, dose response, artefact control for ARNT/TACC3 disruptor project, biochemical, dual-tagged ARNT, dry powder | shares compounds with ARNT-TACC3 inh | Dual-tagged His-ARNT PASB-GST AlphaScreen artifact counter-screen | AC50, µM | hit rate 70% among 45 | AID 720564, 2013;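 active = luminescence drop, with half-maximal potency fitted within twice the sample's top valid dose, cut at about 70 µM in these data; inactive = the rest, including signal moving the wrong way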
* marks the source's active call; other numbers are inactive results; i = inactive; nt = no result shown; ! = not active in a repeat; [ ] = dose if it differs, or a comment.

SMILES | Ecoli rRNA inh | PGC1a acetyl inh | ARNT-TACC3 inh | Casp6 inh | ERAP1 HTS inh | S100A4 MyoIIA | ARNT Alpha ctr-1 | others
c1ccc(CNc2nc(-c3ccccn3)nnc2-c2ccccc2)cc1 | nt | nt | nt | nt | nt | nt | 0.79µM*
O=C(O)C1Nc2c(O)cc(Cl)c([N+](=O)[O-])c2C2C=CCC12 (stereo not drawn) | -15 | nt | 58* | 98* | 24 | -9 | 31µM*
COc1cc(C(=O)NCc2nnc(SCC(=O)Nc3nccs3)o2)cc(OC)c1OC | -5 | -6 | 69* | 2 | -1 | -1 | -15%
O=C(NCCCCO)c1cc(-c2ccccc2)on1 | nt | nt | nt | nt | nt | nt | -5%[38 µM]
O=C(Nc1cc(F)ccc1F)N[C@@H]1CC[C@@H](CCn2cc(C3CCCC3)nn2)O[C@H]1CO | -4 | -14 | nt | 0 | 2 | 12 | nt
Cc1ccccc1Nc1nnc(SCC(=O)NC(=O)NCc2ccco2)s1 | nt | 5 | 62* | nt | nt | nt | -12%
CCOC(=O)c1c(N)sc(C(=O)N2CCCC2)c1C | nt | -1 | nt | nt | nt | nt | nt
Cc1ccc(-c2nc3c(c(=O)c4ccccc4n3C)c(=O)n2Cc2ccco2)cc1 | -28 | 0 | 39 | 3 | nt | -3 | nt
CCCNC(=O)N1CCC2(CC1)CN(C(=O)Nc1ccc(F)cc1)[C@H](CO)c1[nH]c3cc(OC)ccc3c12 | -7 | -1 | nt | 0 | -2 | -6 | nt
O=C(Nc1c(-c2ccccc2)[nH][nH]c1=O)c1ccc2c(c1)OCO2 | 6 | nt | nt | 4 | 1 | 4 | nt
O=C(Oc1c(CN2CCOCC2)cc(Cl)c2cccnc12)c1cccs1 | -39 | 22 | 65* | -2 | 1 | 3 | -21%
COCCn1c(N)c(C(=O)NCc2cccs2)c2nc3ccccc3nc21 | nt | -25 | 51* | nt | nt | nt | -25%
CCOc1ccc(C2C(C(=O)c3ccc(C)o3)=C(O)C(=O)N2c2cc(C)on2)cc1OC (stereo not drawn) | -1 | 1 | 4 | 3 | 3 | -4 | nt
NC(=O)c1[nH]cnc1N | 24 | -7 | 69*! | 0 | 4 | -5 | -7%
c1ccc(-c2nnc(-c3ccccn3)nc2N2CCC(N3CCOCC3)CC2)cc1 | nt | nt | nt | nt | nt | nt | 0.92µM*
COc1ccc2c3c(n(C)c2c1)[C@H](CO)N(S(=O)(=O)c1ccc(C)cc1)CC31CN(S(=O)(=O)c2ccc(C)cc2)C1 | 3 | -1 | nt | nt | nt | nt | nt
O=C(C1CC1)N1C[C@H]2[C@@H](c3ccccc31)[C@H](CO)N2C(=O)c1ccccn1 | 4 | 3 | -10 | -2 | 1 | 1 | nt
c1ccc(-c2csc(Nc3ncccn3)n2)cc1 | nt | nt | -2 | nt | nt | nt | nt
C[C@@H]1CCCCO[C@H](CN(C)C(=O)Nc2ccc(F)cc2)[C@@H](C)CN([C@@H](C)CO)C(=O)c2cc(NC(=O)c3ccccc3)ccc2O1 | -4 | -1 | 1 | 0 | 0 | -5 | nt
c1ccc(-c2nnc(-c3ccccn3)nn2)nc1 | 10 | 11 | 74* | -1 | -1 | -10 | -33%
C[C@@H]1CCCCO[C@@H](CN(C)S(C)(=O)=O)[C@H](C)CN([C@@H](C)CO)C(=O)c2cc(NC(=O)NC3CCCCC3)ccc2O1 | -2 | -9 | -3 | 0 | -3 | 0 | nt
c1ccc(-c2nnc(-c3ccccn3)nc2Nc2cnc3ccccc3n2)cc1 | nt | nt | nt | nt | nt | nt | 0.76µM*
CCC(=O)N1C[C@H]2[C@@H](c3ccccc31)[C@@H](CO)N2C(=O)CC | 5 | 12 | 3 | 0 | -3 | 38 | nt
C[C@@H]1CN([C@H](C)CO)C(=O)c2cc(N(C)C)ccc2O[C@@H]1CN(C)C(=O)Nc1ccc(C(F)(F)F)cc1 | -26 | 0 | -6 | 1 | 2 | 10 | nt
CCCCCCNc1cc2n(c(=O)n1)CCc1cc(OC)c(OC)cc1-2 | nt | -29 | 58* | nt | nt | nt | -30%
SMILES | Ecoli rRNA inh | PGC1a acetyl inh | ARNT-TACC3 inh | Casp6 inh | ERAP1 HTS inh | S100A4 MyoIIA | ARNT Alpha ctr-1 | others
O=C(CN1CCCCCCC1)N/N=C/c1ccc(F)c(F)c1 | nt | nt | 55* | -39 | 0 | 2 | -5%
O=C(NC[C@H]1[C@H](c2ccccc2)[C@H](CO)N1Cc1ccccn1)C1CCC1 | 4 | -20 | 38* | nt | nt | nt | -14%[42 µM]
CC(C)c1c(C(=O)N/N=C/c2cccs2)nnn1-c1nonc1N | -6 | nt | 2 | 3 | -1 | -2 | nt
COc1cccc(CNc2nc(-c3ccccn3)nnc2-c2ccccc2)c1 | nt | nt | nt | nt | nt | nt | 1.6µM*
COc1ccc(C(=O)N/N=C/c2ccc(N3CCOCC3)o2)cc1OC | 4 | nt | 8 | 2 | 8 | -8 | nt
Cc1ccc(C(=O)Oc2ccc(/C=C3\C(=N)N4N=C(N5CCOCC5)SC4=NC3=O)cc2)cc1 | -5 | nt | 56* | -1 | 4 | -11 | -27%
Cc1oc(C(=O)O)cc1COc1cccc2cccnc12 | nt | -3 | 59* | nt | nt | nt | -22%
CCOC(=O)Nc1ccc2c(CN3CCC(C(=O)OC)CC3)cc(=O)oc2c1 | 3 | -2 | -5 | 1 | 0 | -5 | nt
O=C(NCCCn1ccnc1)C(=O)NCC1OCCN1S(=O)(=O)c1ccc(F)cc1 (stereo not drawn) | 0 | 7 | 58* | -56 | 6 | 1 | 32µM*
O=C(NC[C@H]1[C@@H](c2ccccc2)[C@@H](CO)N1Cc1ccccn1)C1CC1 | 1 | 3 | 48* | -6 | -2 | 9 | -12%[42 µM]
Cc1cccc(S(=O)(=O)N[C@@H]2CC[C@@H](CCn3cc(-c4ccccn4)nn3)O[C@@H]2CO)c1 | -2 | -9 | 98* | 5 | -1 | 2 | -36%[38 µM]
O=C(C[C@@H]1C=C[C@H](NC(=O)c2ccccn2)[C@@H](CO)O1)NCc1cccc(F)c1 | 0 | 14 | 10 | -1 | -3 | 0 | nt
